Assay [1] relates to Rattus norvegicus. Put plainly: In vivo inhibition of galactitol accumulation in the diaphragm of ratat a dose of 75 mg/kg/day. The assay is classed as functional.
The test system of assay [2] is Rattus norvegicus. Put plainly: In vivo inhibition of galactitol accumulation in the diaphragm of rat. at a dose of 25 mg/kg/day; NS =not significant. It is filed as functional, organism-based.
The target of assay [3] is Aldo-keto reductase family 1 member B1 (Bos taurus) (UniProt P16116). Put plainly: Inhibition of aldose reductase in partially purified bovine lens preparation at 10e-7 M concentration. The method in brief:
(§1)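 Aldose reductase partially purified from bovine lens, with the final chromatographic step of the earlier preparation omitted. Assay run in duplicate with test compound at 1 × 10^-6 M or 1 × 10^-7 M. Reported as % inhibition of enzymatic activity.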

In assay [4] the test system is Rattus norvegicus. Put plainly: […] inhibition of sorbitol accumulation in rat sciatic nerves at 10e-5 M concentration. The assay is classed as functional, Sciatic nerve. The method in brief:
(§2)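 Sciatic nerves were taken from male Sprague-Dawley rats (200–250 g) after CO2 euthanasia. Nerves were incubated 3 h at 37 °C under 95% air/5% CO2 in Hank's salts buffer, pH 7.4, with 50 mM glucose and (0–5)×10^-5 M compound, in triplicate. Nerve sorbitol was measured spectrofluorometrically in duplicate, and the read-out was % inhibition of sorbitol accumulation.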

Assay [5] relates to Rattus norvegicus. Put plainly: In vivo inhibition of sorbitol accumulation in rat sciatic nerves at 5*10e-5 M concentration. The assay is classed as functional, Sciatic nerve. Conditions: in the assay text read “In vitro” for “In vivo”. The method, boiled down:
as §2

For assay [6], the system named is Rattus norvegicus. Kind of assay: In vivo inhibition of sorbitol accumulation in rat sciatic nerves at 10e-6 M concentration. The assay is classed as functional, Sciatic nerve. The method, boiled down:
as §2

For assay [7], the system named is Rattus norvegicus. Kind of assay: In vivo inhibition of galactitol accumulation in the sciatic nerves of rat at a dose of 75 mg/kg/day. It is filed as functional. The note with it: Sciatic nerve.
Assay [8] has as its system Rattus norvegicus. Put plainly: In vivo inhibition of galactitol accumulation in the sciatic nerves of rat at a dose of 25 mg/kg/day. The assay is classed as functional. Conditions: Sciatic nerve.
Assay [9] addresses Aldo-keto reductase family 1 member B1 (Bos taurus) (UniProt P16116). Kind of assay: Inhibition of aldose reductase in partially purified bovine lens preparation at 10e-6 M. The method, boiled down:
as §1

For assay [10] the target is unchanged. Kind of assay: […] inhibition of aldose reductase in partially purified bovine lens preparation at 10e-6 M concentration. The method, boiled down:
(§3)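 Enzyme partially purified from bovine lens by a published method, with the final chromatographic step omitted. Test compound was added at 1×10^-6 or 1×10^-7 M. Assays were run in duplicate, and the read-out was % inhibition of enzymatic activity.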

Assay [11] concerns Rattus norvegicus. Put plainly: In vivo inhibition of galactitol accumulation in the sciatic nerves of ratat a dose of 51 mg/kg/day; NS=not significant. The assay is classed as functional, organism-based. Conditions: Sciatic nerve.
Assay [12] has as its system Rattus norvegicus. Put plainly: In vivo inhibition of galactitol accumulation in the diaphragm of rat at a dose of 51 mg/kg/day. The assay is classed as functional.
Assay [13] addresses Aldo-keto reductase family 1 member B1 (Bos taurus) (UniProt P16116). Put plainly: […] inhibition of aldose reductase in partially purified bovine lens preparation at 10e-7 M concentration. The method in brief: as §3

The structures appear in SMILES notation. The source made the active and inactive calls. The calls are words filed in the database; no cut-off is given here.

`COc1ccc2c(C(=O)N(C)CC(=O)O)cccc2c1C(F)(F)F`: the inhibition in vivo at 75 mg/kg/day in the assay on Rattus norvegicus [1] came out at 27%; in the assay on Rattus norvegicus [7] it was 56%. Also, the inhibition result in the assay with Rattus norvegicus [2] was “inactive”. Moreover, the inhibition in assay [3] was found to be 57%; in assay [9] it was 86%. The Inhibition came to 74% in the assay with Rattus norvegicus [4], 89% in the assay on Rattus norvegicus [5] and 27% in the assay on Rattus norvegicus [6]. Moreover, the inhibition in vivo at 25 mg/kg/day in the assay with Rattus norvegicus [8] was 33%.
With `COC(=O)N(CC(=O)O)C(=S)c1cccc2c(C(F)(F)F)c(OC)ccc12`, the inhibition is 88% in assay [10] and 29% in assay [13]. In addition, in the assay with Rattus norvegicus [11], the inhibition entry was “inactive”. Besides, the Inhibition is recorded as 61% with Rattus norvegicus [4] and 36% in the assay on Rattus norvegicus [6]. The compound further showed an inhibition in vivo at 51 mg/kg/day with Rattus norvegicus [12] of 80%.

The values above are taken from ChEMBL document CHEMBL1124370 (1989).
